Laboratory results published in article PMC6510378 (Clinical and Translational Science, 2019).

Assay: MAD study part 2
Format: in vivo, human
In short: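 Healthy young non-Japanese adults, open-label oral dosing. 0.7 or 2 mg was given as a single dose on day 1, then after a 6-day washout once daily. 0.4 mg was given once daily on days 1–14. 0.2 mg followed a 3 mg loading dose on day 1, days 2–14. PK doses were given fasted 10 h, with no food for 4 h. Plasma drug was measured by validated HPLC-MS/MS, with below-limit values set to zero. AUClast was reported where AUCinf was not calculable.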

[1] = MAD part 2, day 1 single dose 0.7 mg, young non-Japanese, n=6
[2] = MAD part 2, day 1 single dose 2 mg, young non-Japanese, n=2
[3] = MAD part 2, last day of q.d. 14 days 0.4 mg, young non-Japanese, n=2
[4] = MAD part 2, last day of q.d. 14 days 0.4 mg, young non-Japanese, n=4
[5] = MAD part 2, last day of q.d. 14 days 0.7 mg, young non-Japanese, n=1
[6] = MAD part 2, last day of q.d. 14 days 0.7 mg, young non-Japanese, n=6
[7] = MAD part 2, last day of q.d. 14 days 2 mg, young non-Japanese, n=4
[8] = MAD part 2, last day of q.d. 14 days 2 mg, young non-Japanese, n=5

With `Cn1c(-c2ccc(C(N)=O)cc2F)nnc1C(C)(C)Oc1c(F)cc(Cl)cc1F` [ASP3662] the “steady state after 14 days of q.d. dosing” value (0.2 and 0.4 mg, despite 3‐mg loading dose in 0.2‐mg group) was “not fully reached”, the “AUCinf (AUClast values presented, footnote a), Mean (SD)” value [1] was 0.2437 (0.4421) ng·hour/mL and the “AUCinf (AUClast values presented, footnote a), Median” value [1] was 0.01242 ng·h/mL. For the same compound, the “AUCinf (AUClast values presented, footnote a), Min–max” value [1] was 0 to 1.11 ng·h/mL, the “CL/F, Mean (SD)” value [2] was 42.21 (6.917) L/hour and the “CL/F, Median” value [2] was 42.21 L/h. The “CL/F, Min–max” value [2] was 37.3 to 47.1 L/h, the “VzF, Mean (SD)” value [2] was 5,472 (1,378) L and the “VzF, Median” value [2] was 5,472 L. The “VzF, Mean (SD)” value [3] was 2,516 (45.89) L, the “VzF, Median” value [3] was 2,516 L and the “VzF, Min–max” value [3] was 2,484–2,549 L. For the same compound, the “CL/F, Mean (SD)” value [4] was 10.83 (0.7639) L/hour, the “CL/F, Median” value [4] was 10.83 L/h and the “CL/F, Min–max” value [4] was 9.90 to 11.8 L/h. For the same compound, the “Ctrough, Mean (SD)” value [4] was 1.072 (0.1719) ng/mL, the “Ctrough, Median” value [4] was 1.053 ng/mL and the “Ctrough, Min–max” value [4] was 0.918 to 1.26 ng/mL. For the same compound, the “VzF, Mean (SD)” value [5] was 3,677 (NC) L, the “VzF, Median” value [5] was 3,677 L and the “VzF, Min–max” value [5] was 3,677–3,677 L. The “CL/F, Mean (SD)” value [6] was 11.44 (2.349) L/hour, the “CL/F, Median” value [6] was 11.34 L/h and the “CL/F, Min–max” value [6] was 7.45 to 14.2 L/h. For the same compound, the “Ctrough, Mean (SD)” value [6] was 1.389 (0.3190) ng/mL, the “Ctrough, Median” value [6] was 1.234 ng/mL and the “Ctrough, Min–max” value [6] was 1.10 to 1.83 ng/mL. The “VzF, Mean (SD)” value [7] was 1,231 (547.6) L, the “VzF, Median” value [7] was 1,165 L and the “VzF, Min–max” value [7] was 715–1,880 L. The “CL/F, Mean (SD)” value [8] was 9.41 (1.208) L/hour, the “CL/F, Median” value [8] was 9.139 L/h and the “CL/F, Min–max” value [8] was 8.23 to 11.4 L/h. The “Ctrough, Mean (SD)” value [8] was 3.493 (1.166) ng/mL, the “Ctrough, Median” value [8] was 3.437 ng/mL and the “Ctrough, Min–max” value [8] was 1.80 to 5.03 ng/mL.
